Measured values as given in ChEMBL document CHEMBL3585302, “Synthesis and antibacterial activities of cadiolides A, B and C and analogues” (Bioorg Med Chem, 2015).
Calls of active or inactive are those of the source. The rule behind the calls is not given here.

Tests used:
Enterococcus faecalis [1] = assay: Antibacterial activity against Enterococcus faecalis CECT 481 assessed as inhibition of microbial growth incubated for 18 hrs by 2-fold microtiter broth dilution method; assay type: functional, organism-based; details: CECT 481, 18 h
Method in brief: (§1)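 Compounds in DMSO, ten 2-fold serial dilutions (125 down to 0.24 µg/mL tested). Bacteria at OD620 = 0.001 in Nutrient Broth mixed 1:1 with dilutions. Incubated overnight (18 h) at 28°C or 37°C according to strain. Growth read turbidimetrically at OD620. MIC is the lowest concentration giving complete growth inhibition. Triplicate runs. Tetracycline as reference.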

Escherichia coli [2] = assay: Antibacterial activity against Escherichia coli CECT 100 assessed as inhibition of microbial growth incubated for 18 hrs by 2-fold microtiter broth dilution method; assay type: functional, organism-based; details: CECT 100, 18 h; method in brief: as §1
Salmonella typhi [3] = assay: Antibacterial activity against Salmonella typhi CECT 409 assessed as inhibition of microbial growth incubated for 18 hrs by 2-fold microtiter broth dilution method; assay type: functional, organism-based, Salmonella enterica subsp. enterica serovar Typhi; details: Salmonella enterica, CECT 409, 18 h
Method in brief: (§2)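 Compounds in DMSO, ten 2-fold serial dilutions (125 down to 0.24 µg/mL), mixed 1:1 with bacteria in Nutrient Broth at OD620 = 0.001. Incubated overnight (18 h) at 28 or 37 °C depending on strain. Growth read turbidimetrically at OD620; MIC is the lowest concentration completely inhibiting growth, per CLSI. Triplicate runs; tetracycline reference.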

Staphylococcus aureus [4] = assay: Antibacterial activity against Staphylococcus aureus CECT 86 assessed as inhibition of microbial growth incubated for 18 hrs by 2-fold microtiter broth dilution method; assay type: functional, organism-based; details: CECT 86, 18 h; method in brief: as §1
Escherichia coli [5] = assay: Antibacterial activity against Escherichia coli CECT 405 assessed as inhibition of microbial growth incubated for 18 hrs by 2-fold microtiter broth dilution method; assay type: functional, organism-based; details: CECT 405, 18 h; method in brief: as §1
[6] = system: Pectobacterium carotovorum; assay: Antibacterial activity against Erwinia carotovora CECT 225 assessed as inhibition of microbial growth incubated for 18 hrs by 2-fold microtiter broth dilution method; assay type: functional, organism-based; details: CECT 225, 18 h; method in brief: as §1
Bacillus cereus [7] = assay: Antibacterial activity against Bacillus cereus CECT 148 assessed as inhibition of microbial growth incubated for 18 hrs by 2-fold microtiter broth dilution method; assay type: functional, organism-based; details: CECT 148, 18 h; method in brief: as §1
Bacillus subtilis [8] = assay: Antibacterial activity against Bacillus subtilis CECT 35 assessed as inhibition of microbial growth incubated for 18 hrs by 2-fold microtiter broth dilution method; assay type: functional, organism-based; details: CECT 35, 18 h; method in brief: as §1
Bacillus cereus [9] = assay: Antibacterial activity against Bacillus cereus CECT 148 assessed as inhibition of microbial growth at 125 ug/ml incubated for 18 hrs by 2-fold microtiter broth dilution method; assay type: functional, organism-based; method in brief: as §1
Bacillus subtilis [10] = assay: Antibacterial activity against Bacillus subtilis CECT 35 assessed as inhibition of microbial growth at 125 ug/ml incubated for 18 hrs by 2-fold microtiter broth dilution method; assay type: functional, organism-based; method in brief: as §1
Enterococcus faecalis [11] = assay: Antibacterial activity against Enterococcus faecalis CECT 481 assessed as inhibition of microbial growth at 125 ug/ml incubated for 18 hrs by 2-fold microtiter broth dilution method; assay type: functional, organism-based; method in brief: as §1
[12] = system: Pectobacterium carotovorum; assay: Antibacterial activity against Erwinia carotovora CECT 225 assessed as inhibition of microbial growth at 125 ug/ml incubated for 18 hrs by 2-fold microtiter broth dilution method; assay type: functional, organism-based; method in brief: as §1
Salmonella typhi [13] = assay: Antibacterial activity against Salmonella typhi CECT 409 assessed as inhibition of microbial growth at 125 ug/ml incubated for 18 hrs by 2-fold microtiter broth dilution method; assay type: functional, organism-based; details: Salmonella enterica subsp. enterica serovar Typhi; method in brief: as §2
Escherichia coli [14] = assay: Antibacterial activity against Escherichia coli CECT 405 assessed as inhibition of microbial growth at 125 ug/ml incubated for 18 hrs by 2-fold microtiter broth dilution method; assay type: functional, organism-based; method in brief: as §1
Escherichia coli [15] = assay: Antibacterial activity against Escherichia coli CECT 100 assessed as inhibition of microbial growth at 125 ug/ml incubated for 18 hrs by 2-fold microtiter broth dilution method; assay type: functional, organism-based; method in brief: as §1
Staphylococcus aureus [16] = assay: Antibacterial activity against Staphylococcus aureus CECT 86 assessed as inhibition of microbial growth at 125 ug/ml incubated for 18 hrs by 2-fold microtiter broth dilution method; assay type: functional, organism-based; method in brief: as §1

| Structure (SMILES) | MIC (Enterococcus faecalis [1]) [µg/mL] | MIC (Escherichia coli [2]) [µg/mL] | MIC (Salmonella typhi [3]) [µg/mL] | MIC (Staphylococcus aureus [4]) [µg/mL] | MIC (Escherichia coli [5]) [µg/mL] | MIC [6] [µg/mL] | MIC (Bacillus cereus [7]) [µg/mL] | MIC (Bacillus subtilis [8]) [µg/mL] | growth inhibition (GI) (Bacillus cereus [9]) | growth inhibition (GI) (Bacillus subtilis [10]) | growth inhibition (GI) (Enterococcus faecalis [11]) | growth inhibition (GI) [12] | growth inhibition (GI) (Salmonella typhi [13]) | growth inhibition (GI) (Escherichia coli [14]) | growth inhibition (GI) (Escherichia coli [15]) | growth inhibition (GI) (Staphylococcus aureus [16]) |
| --- | --- | --- | --- | --- | --- | --- | --- | --- | --- | --- | --- | --- | --- | --- | --- | --- |
| O=C1O/C(=C\c2cc(Br)c(O)c(Br)c2)C(c2ccc(O)cc2)=C1C(=O)c1cc(Br)c(O)c(Br)c1 | 15.6 | > 125 | 15.6 | 15.6 | 15.6 | 125 | 15.6 | 125 | – | – | – | – | – | – | – | – |
| COc1c(Br)cc(C2=C(C(=O)c3cc(Br)c(O)c(Br)c3)C(=O)O/C2=C\c2cc(Br)c(O)c(Br)c2)cc1Br | – | – | – | – | – | – | – | – | inactive | inactive | inactive | inactive | inactive | inactive | inactive | inactive |
| O=C1O/C(=C\c2ccc(O)c(Br)c2)C(c2ccc(O)cc2)=C1C(=O)c1ccc(O)cc1 | > 125 | > 125 | > 125 | > 125 | > 125 | > 125 | 125 | > 125 | – | – | – | – | – | – | – | – |
| O=C1O/C(=C\c2ccc(O)cc2)C(c2ccc(O)cc2)=C1C(=O)c1ccco1 | 31.2 | 31.2 | 15.6 | 15.6 | 31.2 | > 125 | 15.6 | > 125 | – | – | – | – | – | – | – | – |
| O=C1O/C(=C\c2ccc(O)c(Br)c2)C(c2ccc(O)c(Br)c2)=C1C(=O)c1cc(Br)c(O)c(Br)c1 [CADIOLIDE C] | 3.9 | > 125 | 3.9 | 3.9 | 3.9 | 125 | 3.9 | 125 | – | – | – | – | – | – | – | – |
| CN(C)[C@@H]1C(O)=C(C(N)=O)C(=O)[C@@]2(O)C(O)=C3C(=O)c4c(O)cccc4[C@@](C)(O)[C@H]3C[C@@H]12 [TETRACYCLINE] | 0.48 | 3.9 | 7.81 | 0.24 | 7.81 | 3.9 | 3.9 | 0.97 | – | – | – | – | – | – | – | – |
| O=C1O/C(=C\c2ccc(O)cc2)C(c2ccc(O)cc2)=C1C(=O)c1ccc(O)cc1 | 125 | 62.5 | 125 | 62.5 | 62.5 | 125 | 62.5 | > 125 | – | – | – | – | – | – | – | – |
| O=C1O/C(=C\c2cc(Br)c(O)c(Br)c2)C(c2cc(Br)c(O)c(Br)c2)=C1C(=O)c1cc(Br)c(O)c(Br)c1 [CADIOLIDE B] | 7.81 | > 125 | 15.6 | 7.81 | 7.81 | > 125 | 7.81 | > 125 | – | – | – | – | – | – | – | – |
| O=C1O/C(=C\c2cc(Br)c(O)c(Br)c2)C(c2ccc(O)c(Br)c2)=C1C(=O)c1ccc(O)c(Br)c1 | 1.95 | > 125 | 3.9 | 3.9 | 3.9 | 125 | 1.95 | 125 | – | – | – | – | – | – | – | – |
| O=C1O/C(=C\c2ccc(O)c(Br)c2)C(c2ccc(O)cc2)=C1C(=O)c1ccc(O)c(Br)c1 | > 125 | > 125 | 125 | > 125 | 125 | > 125 | 3.9 | > 125 | – | – | – | – | – | – | – | – |
| O=C1O/C(=C\c2cc(Br)c(O)c(Br)c2)C(c2cc(Br)c(O)c(Br)c2)=C1C(=O)c1ccc(O)c(Br)c1 | 3.9 | > 125 | 3.9 | 3.9 | 1.95 | 125 | 3.9 | 125 | – | – | – | – | – | – | – | – |
